Source: ChEMBL document CHEMBL3259712, “New 5-unsubstituted dihydropyridines with improved CaV1.3 selectivity as potential neuroprotective agents against ischemic injury” (J Med Chem, 2014)
Active and inactive are the calls of the source. The calls are words filed in the database; no cut-off is given here.

How the values were obtained:
SH-SY5Y [1] = test: Neuroprotective activity against rotenone-oligomycin A-induced oxidative stress in human SH-SY5Y cells assessed as protection at 5 uM co-incubated rot/oligo for 24 hrs by MTT assay relative to control; format: functional
Procedure, shortened: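 SH-SY5Y cells in 1% FBS medium co-incubated 24 h with compound and rotenone/oligomycin A (30/10 μM). Melatonin 0.3 μM was the positive control, and compounds were used at 5 μM. Viability by MTT reduction at 540 nm. % protection computed against basal as 100% and normalized to rot/olig toxicity; five to seven cultures in triplicate.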

SH-SY5Y [2] = test: Neuroprotective activity against K+ induced Ca2+ overload in human SH-SY5Y cells assessed as survival at 5 uM after 24 hrs by MTT assay (reference value: 52.1 +/- 3.5%); format: functional; conditions: read-out: Survival
SH-SY5Y [3] = test: Neuroprotective activity against rotenone-oligomycin A-induced oxidative stress in human SH-SY5Y cells assessed as survival at 5 uM co-incubated rot/oligo for 24 hrs by MTT assay (Rvb =65.6 +/- 1.3%); format: functional; conditions: read-out: Survival
SH-SY5Y [4] = test: Neuroprotective activity against K+ induced Ca2+ overload in human SH-SY5Y cells assessed as protection at 5 uM after 24 hrs by MTT assay relative to control; format: functional
Procedure, shortened: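 SH-SY5Y cells, 1 × 10⁵/well, 1% FBS medium, up to 13 passages. Compound diluted from 10⁻² M DMSO stock to 5 μM and co-incubated 24 h with 70 mM K⁺ (hypertonic); DMSO-only controls. MTT at 5 mg/mL for 2 h at 37 °C, read at 540 nm. % protection computed against basal as 100% survival and normalized to K⁺ toxicity; at least five cultures in triplicate.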

[5] = target: Voltage-dependent L-type calcium channel subunit alpha-1D (Homo sapiens, UniProt Q01668); test: Inhibition of human Cav1.3 channel in human SH-SY5Y cells assessed as 70 mM K+ induced calcium elevation compound treated 15 mins before stimulus by Fluo-4/AM assay; format: cell-based
Procedure, shortened: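 SH-SY5Y cells grown 2 days, loaded with 10 μM Fluo-4/AM for 1 h at 37 °C in serum-free medium, washed with Krebs-HEPES and held 15 min at room temperature. Compound applied 15 min before 70 mM KCl.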

SH-SY5Y [6] = test: Neuroprotective activity against rotenone-oligomycin A-induced oxidative stress in human SH-SY5Y cells assessed as protection incubated with rot/oligo for 8 hrs followed by treated with compound at 5 uM for 16 hrs by MTT assay relative to control; format: functional
Procedure, shortened: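 SH-SY5Y cells cultured 24 h, then exposed to rotenone/oligomycin A (30/10 μM) for 8 h at 37 °C. Stressor was removed and cells incubated 16 h with compound in 1% FBS medium. Melatonin 0.3 μM was the positive control, and compounds were used at 5 μM. Viability by MTT; % protection against basal as 100%, normalized to rot/olig toxicity; five to seven cultures in triplicate.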

[7] = target: Voltage-dependent L-type calcium channel subunit alpha-1C (Rattus norvegicus, UniProt P22002); test: Inhibition of rat Cav1.2 channel in rat mesenteric artery assessed as relaxation of 70 mM K+ induced contraction; format: tissue-based; conditions: for inhibition (INH): rat
Procedure, shortened: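 Third-order mesenteric artery segments (2 mm) from 6-month-old Wistar Kyoto rats on a wire myograph, isometric tension, Krebs−Henseleit at 37 °C, pH 7.4. Segments equilibrated, stretched to optimal diameter, tested with 120 mM KCl, endothelium checked with 10 μM acetylcholine.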

SH-SY5Y [8] = test: Neuroprotective activity against rotenone-oligomycin A-induced oxidative stress in human SH-SY5Y cells assessed as survival incubated with rot/oligo for 8 hrs followed by treated with compound at 5 uM for 16 hrs by MTT assay (Rvb =70.6 +/- 1.8%); format: functional; conditions: read-out: Survival
Procedure, shortened: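 SH-SY5Y cells cultured 24 h, then exposed to rotenone/oligomycin A (30/10 μM) for 8 h at 37 °C. Stressor removed; compound in 1% FBS medium added for 16 h. DMSO-only control. MTT reduction (5 mg/mL, 2 h, 37 °C; OD 540 nm). Survival relative to untreated basal; mean ± SEM of five to seven cultures in triplicate.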

[9] = Selectivity ratio of IC50 for human Cav1.3 channel to IC50 for rat Cav1.2 channel
Hippocampus = test: Neuroprotective activity against oxygen-glucose deprivation induced-oxidative stress in rat hippocampal slices assessed as maximum protection treated at 10 uM during 120 mins of reoxygenation period by MTT assay (Rvb =40%); format: functional
Procedure, shortened: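 Transverse hippocampal slices ([…] as printed) from adult male Sprague−Dawley rats (275−325 g). After 30 min stabilization, 15 min OGD at 37 °C in glucose-free Krebs (2-deoxyglucose) under 95% N₂/5% CO₂, then 120 min reoxygenation in oxygenated Krebs with compound (1, 3, 10 μM) present. MTT at 0.5 mg/mL for 30 min at 37 °C; control slices set as 100%; five experiments.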

SH-SY5Y [10] = test: Neuroprotective activity against K+ induced Ca2+ overload in human SH-SY5Y cells assessed as protection at 0.3 uM after 24 hrs by MTT assay relative to control; format: functional
SH-SY5Y [11] = test: Neuroprotective activity against K+ induced Ca2+ overload in human SH-SY5Y cells assessed as survival at 0.3 uM after 24 hrs by MTT assay (reference value: 52.1 +/- 3.5%); format: functional; conditions: read-out: Survival

Voltage-dependent L-type calcium channel subunit alpha-1C, sequence (P22002 whole entry): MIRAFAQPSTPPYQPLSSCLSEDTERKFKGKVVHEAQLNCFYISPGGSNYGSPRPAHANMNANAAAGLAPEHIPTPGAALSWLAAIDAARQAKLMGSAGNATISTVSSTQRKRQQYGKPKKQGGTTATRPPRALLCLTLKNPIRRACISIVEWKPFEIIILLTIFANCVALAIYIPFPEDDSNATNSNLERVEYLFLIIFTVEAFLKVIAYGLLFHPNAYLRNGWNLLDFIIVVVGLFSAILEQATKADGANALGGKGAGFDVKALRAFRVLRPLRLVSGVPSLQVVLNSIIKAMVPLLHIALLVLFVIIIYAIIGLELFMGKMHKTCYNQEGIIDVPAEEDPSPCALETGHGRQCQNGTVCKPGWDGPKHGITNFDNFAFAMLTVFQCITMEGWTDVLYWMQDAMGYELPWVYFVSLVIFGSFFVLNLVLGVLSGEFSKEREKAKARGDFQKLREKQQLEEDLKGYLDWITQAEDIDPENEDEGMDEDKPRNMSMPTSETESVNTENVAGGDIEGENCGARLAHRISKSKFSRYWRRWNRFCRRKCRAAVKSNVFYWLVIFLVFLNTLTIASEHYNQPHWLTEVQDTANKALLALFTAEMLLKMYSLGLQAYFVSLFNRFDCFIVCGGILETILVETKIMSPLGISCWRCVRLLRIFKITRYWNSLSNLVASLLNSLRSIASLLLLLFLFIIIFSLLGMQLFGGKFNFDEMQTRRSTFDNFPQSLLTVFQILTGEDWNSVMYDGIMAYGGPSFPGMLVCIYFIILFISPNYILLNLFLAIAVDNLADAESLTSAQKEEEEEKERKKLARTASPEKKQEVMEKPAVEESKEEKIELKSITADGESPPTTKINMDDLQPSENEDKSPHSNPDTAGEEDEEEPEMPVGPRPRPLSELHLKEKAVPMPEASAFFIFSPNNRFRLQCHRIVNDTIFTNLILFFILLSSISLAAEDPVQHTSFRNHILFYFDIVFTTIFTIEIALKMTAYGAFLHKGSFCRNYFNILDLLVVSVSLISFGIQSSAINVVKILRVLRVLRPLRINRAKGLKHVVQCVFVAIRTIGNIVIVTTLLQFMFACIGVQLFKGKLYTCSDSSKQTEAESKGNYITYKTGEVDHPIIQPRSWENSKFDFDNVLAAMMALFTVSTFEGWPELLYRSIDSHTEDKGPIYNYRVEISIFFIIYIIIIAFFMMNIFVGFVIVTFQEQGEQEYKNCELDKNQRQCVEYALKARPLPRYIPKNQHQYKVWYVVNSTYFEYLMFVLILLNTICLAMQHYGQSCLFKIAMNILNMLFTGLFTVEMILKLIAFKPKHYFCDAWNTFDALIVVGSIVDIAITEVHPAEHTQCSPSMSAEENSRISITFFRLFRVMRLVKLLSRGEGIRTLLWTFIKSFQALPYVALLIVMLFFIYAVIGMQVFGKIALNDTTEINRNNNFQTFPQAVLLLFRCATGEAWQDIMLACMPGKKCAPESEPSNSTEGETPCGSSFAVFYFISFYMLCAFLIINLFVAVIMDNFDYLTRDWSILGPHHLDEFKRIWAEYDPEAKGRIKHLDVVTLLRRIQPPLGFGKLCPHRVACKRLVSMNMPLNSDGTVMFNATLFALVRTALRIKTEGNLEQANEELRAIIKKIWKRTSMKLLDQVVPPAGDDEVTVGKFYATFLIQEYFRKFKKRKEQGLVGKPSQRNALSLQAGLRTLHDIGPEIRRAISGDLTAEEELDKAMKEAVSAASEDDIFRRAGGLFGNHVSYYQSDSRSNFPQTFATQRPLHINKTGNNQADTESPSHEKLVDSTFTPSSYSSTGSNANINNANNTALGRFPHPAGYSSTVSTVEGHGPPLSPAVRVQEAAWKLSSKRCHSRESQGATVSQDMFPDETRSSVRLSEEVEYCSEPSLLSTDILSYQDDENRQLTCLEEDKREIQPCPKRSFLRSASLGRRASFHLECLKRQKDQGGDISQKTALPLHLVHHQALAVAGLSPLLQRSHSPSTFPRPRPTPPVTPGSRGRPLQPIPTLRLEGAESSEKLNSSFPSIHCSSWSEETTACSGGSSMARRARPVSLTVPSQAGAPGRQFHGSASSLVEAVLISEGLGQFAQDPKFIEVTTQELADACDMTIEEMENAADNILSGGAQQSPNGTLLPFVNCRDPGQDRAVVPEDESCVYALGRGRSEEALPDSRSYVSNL
Voltage-dependent L-type calcium channel subunit alpha-1D, sequence (Q01668 whole entry): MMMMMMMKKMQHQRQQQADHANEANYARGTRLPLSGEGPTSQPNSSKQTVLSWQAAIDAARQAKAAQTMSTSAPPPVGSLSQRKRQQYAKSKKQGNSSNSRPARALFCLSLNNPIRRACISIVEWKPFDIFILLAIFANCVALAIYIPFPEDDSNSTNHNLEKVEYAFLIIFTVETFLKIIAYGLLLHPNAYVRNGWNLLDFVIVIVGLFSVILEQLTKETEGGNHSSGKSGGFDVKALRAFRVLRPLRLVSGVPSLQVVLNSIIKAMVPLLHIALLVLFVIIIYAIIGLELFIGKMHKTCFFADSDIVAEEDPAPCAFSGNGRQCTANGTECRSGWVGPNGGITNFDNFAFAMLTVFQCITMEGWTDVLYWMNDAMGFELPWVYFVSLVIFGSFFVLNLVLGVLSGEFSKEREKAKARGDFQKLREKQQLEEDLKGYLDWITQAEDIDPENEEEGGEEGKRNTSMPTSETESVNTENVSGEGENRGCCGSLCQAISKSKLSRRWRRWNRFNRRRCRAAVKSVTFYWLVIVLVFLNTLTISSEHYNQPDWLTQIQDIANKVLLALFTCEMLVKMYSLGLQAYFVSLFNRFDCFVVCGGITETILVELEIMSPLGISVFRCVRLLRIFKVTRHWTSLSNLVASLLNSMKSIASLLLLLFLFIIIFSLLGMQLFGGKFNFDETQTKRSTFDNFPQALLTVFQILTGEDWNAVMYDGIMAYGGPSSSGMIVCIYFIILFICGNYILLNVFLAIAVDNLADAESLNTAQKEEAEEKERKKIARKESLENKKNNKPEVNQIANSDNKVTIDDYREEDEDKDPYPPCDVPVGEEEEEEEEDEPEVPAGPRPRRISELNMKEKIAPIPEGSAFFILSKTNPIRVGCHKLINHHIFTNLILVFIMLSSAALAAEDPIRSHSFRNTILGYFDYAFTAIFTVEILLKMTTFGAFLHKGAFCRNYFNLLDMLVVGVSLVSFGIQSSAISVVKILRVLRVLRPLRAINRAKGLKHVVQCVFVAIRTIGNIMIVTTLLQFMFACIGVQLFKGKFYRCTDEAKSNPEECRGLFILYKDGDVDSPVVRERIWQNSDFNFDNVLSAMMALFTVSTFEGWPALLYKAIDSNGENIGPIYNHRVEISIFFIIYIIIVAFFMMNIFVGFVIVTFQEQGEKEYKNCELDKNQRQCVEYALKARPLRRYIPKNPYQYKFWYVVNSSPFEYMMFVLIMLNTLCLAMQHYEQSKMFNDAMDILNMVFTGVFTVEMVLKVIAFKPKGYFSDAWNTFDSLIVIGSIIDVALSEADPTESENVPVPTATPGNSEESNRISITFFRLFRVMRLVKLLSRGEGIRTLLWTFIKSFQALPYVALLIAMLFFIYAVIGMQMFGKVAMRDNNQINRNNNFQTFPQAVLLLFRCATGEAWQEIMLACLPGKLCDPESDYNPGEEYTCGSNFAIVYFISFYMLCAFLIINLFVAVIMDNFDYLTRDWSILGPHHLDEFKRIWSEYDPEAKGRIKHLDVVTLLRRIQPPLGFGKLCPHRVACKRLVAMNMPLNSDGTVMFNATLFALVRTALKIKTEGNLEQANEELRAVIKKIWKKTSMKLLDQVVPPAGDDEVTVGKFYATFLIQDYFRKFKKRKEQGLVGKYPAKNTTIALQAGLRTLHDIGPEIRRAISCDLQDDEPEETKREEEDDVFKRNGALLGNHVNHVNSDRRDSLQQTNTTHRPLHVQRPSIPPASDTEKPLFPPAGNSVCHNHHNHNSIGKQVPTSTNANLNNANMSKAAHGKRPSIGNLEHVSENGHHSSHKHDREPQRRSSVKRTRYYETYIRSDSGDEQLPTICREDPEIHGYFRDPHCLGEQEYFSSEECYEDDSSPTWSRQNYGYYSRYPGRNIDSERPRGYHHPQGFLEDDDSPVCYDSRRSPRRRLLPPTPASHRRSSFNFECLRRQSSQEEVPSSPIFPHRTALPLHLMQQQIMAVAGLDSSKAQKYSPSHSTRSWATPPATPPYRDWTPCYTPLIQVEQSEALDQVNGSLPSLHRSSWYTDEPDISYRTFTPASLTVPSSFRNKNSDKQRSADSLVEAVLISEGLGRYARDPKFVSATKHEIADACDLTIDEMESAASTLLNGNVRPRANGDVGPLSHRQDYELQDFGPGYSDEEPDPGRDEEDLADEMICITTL

Row | SMILES | Activity (SH-SY5Y [1]) | viability at 5 µM (SH-SY5Y [2]) | viability at 5 µM (SH-SY5Y [3]) | Activity (SH-SY5Y [4]) | IC50 [5] | Activity (SH-SY5Y [6]) | inhibition (INH) [7] | viability at 5 µM (SH-SY5Y [8]) | Ratio IC50 [9] | IC50 [7] | inhibition [5] | Activity (Hippocampus) | Activity (SH-SY5Y [10]) | viability at 0.3 µM (SH-SY5Y [11])
1 | CCOC(=O)C1=C(CC)NC(c2ccccc2)=CC1c1ccccc1 (stereo not given) | 32.8% | 67.3% | 77.4% | 31.4% | 12.8 µM |  |  |  |  |  |  |  |  | 
2 | COc1ccc(C2C=C(c3ccccc3)NC(C)=C2C(=O)SC(C)(C)C)cc1 (stereo not given) | 45.7% | 66.7% | 82.3% | 31.3% | 26.8 µM | 38.6% | Dose-dependent effect | 81.8% |  |  |  |  |  | 
3 | CCOC(=O)C1=C(C)NC(c2ccccc2)=CC1c1ccc(OC)cc1 (stereo not given) | 46.2% | 69.4% | 81.3% | 34.1% | 29.8 µM | 42% | Dose-dependent effect | 83.5% |  |  |  |  |  | 
4 | C=CCOC(=O)C1=C(C)NC(c2ccc(Cl)cc2)=CC1c1ccccc1 (stereo not given) | 41.5% | 68.7% | 79.7% | 29.8% | 18.5 µM | 44.1% | Dose-dependent effect | 84.3% |  |  |  |  |  | 
5 | CC1(C)CC(=O)C2=C(C1)NC(c1ccccc1)=CC2c1ccccc1 (stereo not given) | 26.9% | 64% | 74.6% | 21.4% | 2.8 µM |  | Dose-dependent effect |  | 8.3 | 0.34 µM | 79% |  |  | 
6 | CCOC(=O)C1=C(C)NC(c2ccc(Cl)cc2)=CC1c1ccccc1 (stereo not given) | 46.2% | 69.4% | 82.7% | 36.6% | 9.3 µM |  |  |  |  |  |  |  |  | 
7 | CCOC(=O)C1=C(C)NC(c2ccc(Cl)cc2)=CC1c1cccc(OC)c1 (stereo not given) | 47.8% | 72.7% | 81.9% | 40.1% | 15.1 µM | 20.5% |  | 76.6% |  |  | 48% |  |  | 
8 | CCCC1=C(C(=O)OCC)C(c2ccccc2)C=C(c2ccccc2)N1 (stereo not given) | 42.9% | 65.4% | 80.5% | 23.3% | 9.9 µM | 34.8% |  | 80.6% |  |  |  |  |  | 
9 | CC1=C(C(=O)SC(C)(C)C)C(c2ccccc2)C=C(c2ccccc2)N1 (stereo not given) | 39.6% | 68% | 79.5% | 34.1% | 95.8 µM |  | Dose-dependent effect |  |  |  |  |  |  | 
10 | CCOC(=O)C1=C(C)NC(c2ccccc2)=CC1c1ccc([N+](=O)[O-])cc1 (stereo not given) |  | 64.6% | 64.6% | 23.5% | 12.2 µM |  |  |  |  |  |  |  |  | 
11 | CC1=C(C(=O)SC(C)(C)C)C(/C(C)=C/c2ccccc2)C=C(c2ccccc2)N1 (stereo not given) | 52.4% | 69% | 83.7% | 35.3% | 63.1 µM | 52.2% | Dose-dependent effect | 86.2% | 3.1 | 20.3 µM |  | 45% |  | 
12 | CCOC(=O)C1=C(C)NC(c2ccc(Cl)cc2)=CC1c1ccc(Cl)cc1 (stereo not given) | 11.9% | 65.1% | 69.9% | 24.8% | 28.4 µM |  | Dose-dependent effect |  |  |  |  |  |  | 
13 | COC(=O)C1=C(C)NC(C)=C(C(=O)OC)C1c1ccccc1[N+](=O)[O-] [NIFEDIPINE] | 29.3% | 62.9% | 78.4% | 20% |  | 11.7% | Dose-dependent effect | 73.8% |  |  |  | inactive | 15.8% | 58.7%
14 | CC(=O)C1=C(C)NC(c2ccccc2)=CC1c1ccccc1 (stereo not given) | 61.9% | 67.4% | 87.3% | 32.5% | 27.1 µM | 21.7% | Dose-dependent effect | 76.7% |  |  |  |  |  | 
15 | CC1=C(C(=O)SC(C)(C)C)C(c2ccc(C)cc2)C=C(c2ccc(C)cc2)N1 (stereo not given) | 36.2% | 69.9% | 79.9% | 36.2% | > 100 µM |  |  |  |  |  |  |  |  | 
16 | CC1=C(C(=O)SC(C)(C)C)C(c2ccc(Br)cc2)C=C(c2ccc(C)cc2)N1 (stereo not given) | 57.9% | 67.2% | 85.7% | 34.5% | 59.6 µM | 12.3% | Dose-dependent effect | 74.2% |  |  |  |  |  | 
17 | CCOC(=O)C1=C(C)NC(c2ccccc2)=CC1c1ccccc1 (stereo not given) | 32.5% | 67.6% | 78.4% | 34.6% | 18.7 µM |  |  |  |  |  |  |  |  | 
18 | CCOC(=O)C1=C(C)NC(c2ccccc2)=CC1c1ccc(C)cc1 (stereo not given) | 53.3% | 72.3% | 83.5% | 39.8% | 20.6 µM | 60.1% | Dose-dependent effect | 88% | 1.9 | 10.6 µM | 43% | 45% |  | 
19 | CCOC(=O)C1=C(C)NC(c2ccc(Cl)cc2)=CC1c1ccccc1[N+](=O)[O-] (stereo not given) |  | 59.3% | 60% | 13.7% | 57.1 µM |  |  |  |  |  |  |  |  | 
20 | O=C1CCCC2=C1C(c1ccccc1)C=C(c1ccccc1)N2 (stereo not given) | 39.8% | 66.4% | 80.3% | 28.2% | 24 µM |  |  |  |  |  |  |  |  | 
21 | CCOC(=O)C1=C(C)NC(c2ccc(C)cc2)=CC1c1ccccc1[N+](=O)[O-] (stereo not given) | 11.7% | 62.9% | 69.9% | 22.1% | 44.1 µM |  |  |  |  |  |  |  |  | 
22 | CC1=C(C(=O)SC(C)(C)C)C(c2ccc(C)cc2)C=C(c2ccccc2)N1 (stereo not given) | 49.4% | 67.4% | 83.3% | 30.4% | 56.2 µM | 43.3% |  | 83.4% |  |  |  |  |  | 
23 | CCOC(=O)C1=C(C)NC(c2ccc(C)cc2)=CC1c1cccs1 (stereo not given) | 45.3% | 75.6% | 81.9% | 50.7% | 14.9 µM | 25.6% |  | 77.5% |  |  | 36% |  |  | 
24 | CCOC(=O)C1=C(C)NC(c2ccco2)=CC1c1ccc(C)cc1 (stereo not given) | 36.6% | 68.5% | 78% | 32% | 55.5 µM | 33.2% | Dose-dependent effect | 79.9% |  |  |  |  |  | 
